Source: ChEMBL document CHEMBL1649483, “Molecular analysis of the gyrA and gyrB quinolone resistance-determining regions of fluoroquinolone-resistant Clostridium difficile mutants selected in vitro” (2009)
≈ marks a conversion by molar mass, not a printed value.

Experiments:
Assay type in all cases: functional
Clostridioides difficile [1] = test: Antimicrobial activity against Clostridium difficile A422E harboring GyrB Leu451Phe mutant gene selected after 8 ug/ml of levofloxacin by Etest method
Method in brief: (§1)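 Stable in vitro-selected mutant tested for gatifloxacin susceptibility by Etest, per the manufacturer's instructions, with an 8 μg/ml breakpoint. For selection, the parent was grown in antibiotic-free brain heart infusion (BHI) for 24 h at 35°C under anaerobic conditions. […] Later steps used double the MIC. Stability was confirmed by three subcultures.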

Clostridioides difficile [2] = test: Antimicrobial activity against Clostridium difficile 630 expressing tcdA and tcdB gene by Etest method
Method in brief: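 Parent clinical or nontoxigenic isolate tested for gatifloxacin susceptibility by Etest, run per the manufacturer's instructions; a fluoroquinolone breakpoint of 8 μg/ml was applied.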

Clostridioides difficile [3] = test: Antimicrobial activity against Clostridium difficile 630A selected after 4 ug/ml of levofloxacin by Etest method; method in brief: as §1
Clostridioides difficile [4] = test: Antimicrobial activity against Clostridium difficile C253d selected after 4 ug/ml of moxifloxacin by Etest method
Clostridioides difficile [5] = test: Antimicrobial activity against Clostridium difficile C253c selected after 2 ug/ml of moxifloxacin by Etest method
Clostridioides difficile [6] = test: Antimicrobial activity against Clostridium difficile CD5F harboring GyrB Ser416Ala mutant gene selected after 8 ug/ml of levofloxacin by Etest method
Clostridioides difficile [7] = test: Antimicrobial activity against Clostridium difficile CD5c harboring GyrB Ser416Ala mutant gene selected after 2 ug/ml of moxifloxacin by Etest method
Clostridioides difficile [8] = test: Antimicrobial activity against Clostridium difficile CD5e harboring GyrB Ser416Ala mutant gene selected after 4 ug/ml of moxifloxacin by Etest method
Clostridioides difficile [9] = test: Antimicrobial activity against Clostridium difficile 630b selected after 2 ug/ml of moxifloxacin by Etest method; method in brief: as §1
Clostridioides difficile [10] = test: Antimicrobial activity against Clostridium difficile C253g harboring GyrA Ala118Ser mutant gene selected after 8 ug/ml of moxifloxacin by Etest method
Clostridioides difficile [11] = test: Antimicrobial activity against Clostridium difficile CD5B harboring GyrB Ser416Ala mutant gene selected after 4 ug/ml of levofloxacin by Etest method
Clostridioides difficile [12] = test: Antimicrobial activity against Clostridium difficile C253F selected after 8 ug/ml of levofloxacin by Etest method
Clostridioides difficile [13] = test: Antimicrobial activity against Clostridium difficile 630c selected after 2 ug/ml of moxifloxacin by Etest method; method in brief: as §1
Clostridioides difficile [14] = test: Antimicrobial activity against Clostridium difficile A422g harboring GyrA Asp81Asn mutant gene selected after 8 ug/ml of moxifloxacin by Etest method; method in brief: as §1
Clostridioides difficile [15] = test: Antimicrobial activity against Clostridium difficile CD5d harboring GyrB Ser416Ala mutant gene selected after 4 ug/ml of moxifloxacin by agar dilution method
Clostridioides difficile [16] = test: Antimicrobial activity against Clostridium difficile BI2A selected after 4 ug/ml of levofloxacin by agar dilution method
Clostridioides difficile [17] = test: Antimicrobial activity against Clostridium difficile 630e selected after 4 ug/ml of moxifloxacin by agar dilution method
Clostridioides difficile [18] = test: Antimicrobial activity against Clostridium difficile A422 expressing tcdA and tcdB gene by agar dilution method
Clostridioides difficile [19] = test: Antimicrobial activity against Clostridium difficile 630c selected after 2 ug/ml of moxifloxacin by agar dilution method
Clostridioides difficile [20] = test: Antimicrobial activity against Clostridium difficile 630g harboring GyrB […] mutant gene selected after 8 ug/ml of moxifloxacin by agar dilution method
Clostridioides difficile [21] = test: Antimicrobial activity against Clostridium difficile C253E selected after 8 ug/ml of levofloxacin by agar dilution method
Clostridioides difficile [22] = test: Antimicrobial activity against Clostridium difficile 630h harboring GyrB […] mutant gene selected after 8 ug/ml of moxifloxacin by agar dilution method
Clostridioides difficile [23] = test: Antimicrobial activity against Clostridium difficile A422h harboring GyrA Asp81Asn mutant gene selected after 8 ug/ml of moxifloxacin by agar dilution method
Clostridioides difficile [24] = test: Antimicrobial activity against Clostridium difficile CD5f harboring GyrB Ser416Ala mutant gene selected after 4 ug/ml of moxifloxacin by agar dilution method
Clostridioides difficile [25] = test: Antimicrobial activity against Clostridium difficile CD5c harboring GyrB Ser416Ala mutant gene selected after 2 ug/ml of moxifloxacin by agar dilution method
Clostridioides difficile [26] = test: Antimicrobial activity against Clostridium difficile CD5A harboring GyrB Ser416Ala mutant gene selected after 4 ug/ml of levofloxacin by agar dilution method
Clostridioides difficile [27] = test: Antimicrobial activity against Clostridium difficile 630A selected after 4 ug/ml of levofloxacin by agar dilution method
Clostridioides difficile [28] = test: Antimicrobial activity against Clostridium difficile CD5C harboring GyrB Ser416Ala mutant gene selected after 4 ug/ml of levofloxacin by agar dilution method
Clostridioides difficile [29] = test: Antimicrobial activity against Clostridium difficile C253b selected after 2 ug/ml of moxifloxacin by agar dilution method
Clostridioides difficile [30] = test: Antimicrobial activity against Clostridium difficile BI2C selected after 4 ug/ml of levofloxacin by agar dilution method
Clostridioides difficile [31] = test: Antimicrobial activity against Clostridium difficile A422A selected after 4 ug/ml of levofloxacin by agar dilution method
Clostridioides difficile [32] = test: Antimicrobial activity against Clostridium difficile A422a selected after 2 ug/ml of moxifloxacin by agar dilution method
Clostridioides difficile [33] = test: Antimicrobial activity against Clostridium difficile A422H harboring GyrA Thr82Ile and GyrB Leu451Phe mutant genes selected after 8 ug/ml of levofloxacin by agar dilution method
Clostridioides difficile [34] = test: Antimicrobial activity against Clostridium difficile A422f selected after 4 ug/ml of moxifloxacin by agar dilution method
Clostridioides difficile [35] = test: Antimicrobial activity against Clostridium difficile A422e selected after 4 ug/ml of moxifloxacin by agar dilution method
Clostridioides difficile [36] = test: Antimicrobial activity against Clostridium difficile BI2d harboring GyrB Arg447Lys and Asp426Asn mutant gene selected after 32 ug/ml of moxifloxacin by agar dilution method
Clostridioides difficile [37] = test: Antimicrobial activity against Clostridium difficile CD5i harboring GyrA Ala118Ser, Thr82Ala and GyrB Ser416Ala mutant genes selected after 8 ug/ml of moxifloxacin by agar dilution method
Clostridioides difficile [38] = test: Antimicrobial activity against Clostridium difficile BI2a harboring GyrB Arg447Lys mutant gene selected after 2 ug/ml of moxifloxacin by agar dilution method
Clostridioides difficile [39] = test: Antimicrobial activity against Clostridium difficile CD5h harboring GyrA Ala92Glu and GyrB Ser416Ala mutant genes selected after 8 ug/ml of moxifloxacin by agar dilution method
Clostridioides difficile [40] = test: Antimicrobial activity against Clostridium difficile C253a selected after 2 ug/ml of moxifloxacin by agar dilution method
Clostridioides difficile [41] = test: Antimicrobial activity against Clostridium difficile 630F harboring GyrA Ala118Val mutant gene selected after 8 ug/ml of levofloxacin by agar dilution method
Clostridioides difficile [42] = test: Antimicrobial activity against Clostridium difficile C253f selected after 4 ug/ml of moxifloxacin by agar dilution method
Clostridioides difficile [43] = test: Antimicrobial activity against Clostridium difficile 630b selected after 2 ug/ml of moxifloxacin by agar dilution method

COc1c(N2CCNC(C)C2)c(F)cc2c(=O)c(C(=O)O)cn(C3CC3)c12 (stereo not drawn) [GATIFLOXACIN] showed an MIC (Clostridioides difficile [1]) of 2 µg/mL, an MIC (Clostridioides difficile [2]) of 0.75 µg/mL (≈ 2 µM) and an MIC (Clostridioides difficile [3]) of 0.75 µg/mL. For the same molecule, the MIC (Clostridioides difficile [4]) was 1 µg/mL, the MIC (Clostridioides difficile [5]) was 1 µg/mL and the MIC (Clostridioides difficile [6]) was 2 µg/mL. The MIC (Clostridioides difficile [7]) was 0.75 µg/mL, the MIC (Clostridioides difficile [8]) was 0.75 µg/mL and the MIC (Clostridioides difficile [9]) was 0.75 µg/mL. For the same molecule, the MIC (Clostridioides difficile [10]) was 8 µg/mL, the MIC (Clostridioides difficile [11]) was 0.5 µg/mL and the MIC (Clostridioides difficile [12]) was 1 µg/mL. The MIC (Clostridioides difficile [13]) was 0.75 µg/mL and the MIC (Clostridioides difficile [14]) was no less than 32 µg/mL.
C[C@H]1COc2c(N3CCN(C)CC3)c(F)cc3c(=O)c(C(=O)O)cn1c23.C[C@H]1COc2c(N3CCN(C)CC3)c(F)cc3c(=O)c(C(=O)O)cn1c23.O [LEVOFLOXACIN] was tested, and the MIC (Clostridioides difficile [15]) was 2 µg/mL, the MIC (Clostridioides difficile [16]) was 1 µg/mL and the MIC (Clostridioides difficile [17]) was 4 µg/mL. It also gave an MIC (Clostridioides difficile [18]) of 2 µg/mL, an MIC (Clostridioides difficile [19]) of 4 µg/mL and an MIC (Clostridioides difficile [20]) of 64 µg/mL. The MIC (Clostridioides difficile [21]) was 2 µg/mL, the MIC (Clostridioides difficile [22]) was 64 µg/mL and the MIC (Clostridioides difficile [23]) was 64 µg/mL. The MIC (Clostridioides difficile [24]) was 2 µg/mL, the MIC (Clostridioides difficile [25]) was 2 µg/mL and the MIC (Clostridioides difficile [26]) was 1 µg/mL. The MIC (Clostridioides difficile [27]) was 1 µg/mL, the MIC (Clostridioides difficile [28]) was 1 µg/mL and the MIC (Clostridioides difficile [29]) was 4 µg/mL. It also gave an MIC (Clostridioides difficile [30]) of 1 µg/mL, an MIC (Clostridioides difficile [31]) of 1 µg/mL and an MIC (Clostridioides difficile [32]) of 4 µg/mL. It also gave an MIC (Clostridioides difficile [33]) of 64 µg/mL, an MIC (Clostridioides difficile [34]) of 4 µg/mL and an MIC (Clostridioides difficile [35]) of 4 µg/mL. For the same molecule, the MIC (Clostridioides difficile [36]) was 64 µg/mL, the MIC (Clostridioides difficile [37]) was 64 µg/mL and the MIC (Clostridioides difficile [38]) was 8 µg/mL. For the same molecule, the MIC (Clostridioides difficile [39]) was 16 µg/mL, the MIC (Clostridioides difficile [40]) was 4 µg/mL and the MIC (Clostridioides difficile [41]) was 8 µg/mL. For the same molecule, the MIC (Clostridioides difficile [42]) was 4 µg/mL and the MIC (Clostridioides difficile [43]) was 4 µg/mL.
